Screens: PubChem BioAssay, several laboratories
APP 5'UTR act: APP 5'UTR luciferase reporter activation. SH-SY5Y APP 5'UTR luciferase reporter, luminescence; zero percent = DMSO vehicle wells. activation, % at 2 µM. hit rate 1% among 190,000;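 active means activation above a set limit, based on mean plus 3 SD of controls, cut at about 140% in these data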
NF-kB expr up: NF-kB expression increase, human neuronal cells; NF-kB reporter expression; stronger effect = higher value; fold change at 12.5 µM; hit rate 1.6% among 190,000; AID 1239; in the data active means fold change above about 3.3
FLuc inh counter: inhibits firefly luciferase, flagging false hits in luciferase inhibition screens; AID 1006; ATPLite firefly luciferase biochemical luminescence, 10 min; hit rate 1.5% among 200,000; inhibition, % at 10 µM; P08659;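 active means inhibition above about 50% when tested at 10 µM, limit read from the data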
Rad51 HR inh: Rad51 (human) homologous recombination inhibition; Q06609; hRad51 DNA strand exchange, fluorescence dequenching; inhibition, % at 10 µM; hit rate 0.085% among 200,000; AID 1385;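 active means inhibition above 40% at the single screening dose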
Target sequence (Q06609 whole entry, looked up): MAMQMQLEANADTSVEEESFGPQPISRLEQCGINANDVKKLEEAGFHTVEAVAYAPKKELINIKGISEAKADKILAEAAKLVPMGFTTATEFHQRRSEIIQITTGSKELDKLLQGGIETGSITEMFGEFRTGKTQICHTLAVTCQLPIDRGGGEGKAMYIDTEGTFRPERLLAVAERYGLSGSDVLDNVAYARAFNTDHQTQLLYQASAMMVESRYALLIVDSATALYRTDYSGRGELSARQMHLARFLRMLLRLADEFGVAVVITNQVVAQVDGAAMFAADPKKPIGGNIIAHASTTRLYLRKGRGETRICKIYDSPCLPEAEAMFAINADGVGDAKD
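Assay system: Human Rad51 nucleoprotein filaments preassembled on unlabelled ssDNA | Reagent: Donor/quencher-labelled 47-bp dsDNA substrate | Doses: One concentration, 10 µM final | Times: 37 °C 15-min filament assembly, 30-min compound preincubation, 15-min exchange | Technique: Fluorescein emission 520 nm, excitation 485 nm | Benchmarks: Plate control and blank wells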
STAT1 act: increases IFN-gamma driven STAT1 reporter signal. activation (% of control), % at 5.5 µM. NIH 3T3 STAT1-luciferase reporter, luminescence; 100% = IFN-gamma alone, no compound. hit rate 2.6% among 200,000;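 active means activation above the screen-wide mean activation plus 3 SD, cut at about 130% in these data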
FLuc act counter: firefly luciferase counter-screen for stimulation assays; P08659; ATPlite luciferase biochemical, luminescence, 10 min; 0 = ATP-free wells, 1 = DMSO control; activation factor at 10 µM; 200,000 tested, under 10 active; AID 1027;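 active means luciferase activation factor, scaled between plate controls, of at least 2 with compound at 10 µM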
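Material: Luciferase/luciferin reagent mix; Doses: test compounds dosed from 2 mM stocks in 100% DMSO; Schedule: 10 min incubation after luciferase reagent addition, room temperature; Measured by: luminescence from luciferase reaction; Read-out: luminescence gain marking luciferase activators.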
Large screens that a line does not name were inactive. Most compounds without a hit are left out; they make up all but 3.9% or so of the library.

Cc1ccccc1N=C1Nc2ccccc2CS1	NF-kB expr up 4.6
COc1cc(CNc2nc3ccccc3[nH]2)cc(OC)c1OC	none
COc1ccc(-c2nnc(SC(C)C(=O)Nc3cccc(Cl)c3)o2)cc1 (centres undefined)	APP 5'UTR act 219, NF-kB expr up 5.6
COCCOCCn1c(CCCO)nc2ccccc21	none
CCc1ccc(NC(=O)c2ccc3nc(N)sc3c2)cc1	none (no result: Rad51 HR inh)
Cc1ccccc1NC(=O)c1ccc([N+](=O)[O-])o1	NF-kB expr up 3.3
COc1ccc(OC)c(-c2csc(NC(=O)c3ccc4c(c3)OCO4)n2)c1	none
CCC1=NN(C(=O)Cc2ccc([N+](=O)[O-])cc2)C(O)(C(C)(C)C)C1 (centres undefined)	NF-kB expr up 3.5
COc1cccc(-c2cc(C(=O)NN3CCOCC3)c3ccccc3n2)c1	none
Oc1ccc(/C=N/Nc2ccccc2)cc1	none
O=C(Nc1nc2ccc(F)cc2s1)c1ccccn1	FLuc inh counter 90.2
COc1ccc(/C=C/C(=O)c2ccc(OC)cc2OC)cc1	none
Cc1noc(C)c1COc1cccc(C(=O)NC(C)(C)C)c1	none
CCOCc1nnc(NC(=O)c2cccc(OC)c2)s1	none
COc1ccc(-n2ncc3c(NCCN4CCOCC4)ncnc32)cc1	none
O=C1CC(c2ccco2)CC(O)=C1C=Nc1cc(Cl)ccc1O (centres undefined)	NF-kB expr up 3.4
C=CCn1c(-c2ccc(OC)cc2)csc1=Nc1c(C)n(C)n(-c2ccccc2)c1=O	none
NC(=O)c1ccccc1N/C=C/C(=O)c1cccs1	NF-kB expr up 5.4, FLuc inh counter 84.7, STAT1 act 138.1 (no result: APP 5'UTR act)
c1ccc(CCc2nc3ccccc3[nH]2)cc1	none
O=C(Nc1cnn(Cc2ccc(F)cc2)c1)c1noc2c1CCCC2	STAT1 act 129.4
O=c1c(Cc2c(F)cccc2Cl)c(O)ccn1CCCN1CCOCC1	none
O=C(Nc1nc(-c2ccccn2)cs1)C12CC3CC(CC(O)(C3)C1)C2	FLuc inh counter 82.6
CN(C)c1ccc(/C=C2\CCC/C(=C\c3ccccc3)C2=O)cc1	none
O=c1[nH]cnc(O)c1C(c1cccc([N+](=O)[O-])c1)c1c(O)nc[nH]c1=O	none (no result: APP 5'UTR act, NF-kB expr up, FLuc inh counter, STAT1 act, FLuc act counter)
c1cc(-c2noc(CC3CCCCC3)n2)ccn1	none
O=C(CNC(=O)c1cccs1)c1ccc(F)cc1	APP 5'UTR act 158, NF-kB expr up 4, FLuc inh counter 52
CCOc1ccc2nc3sc(C(=O)N4CCOCC4)c(N)c3cc2c1	APP 5'UTR act 220
COc1cc(NC(=S)NCCC(c2ccccc2)c2ccccc2)c(OC)cc1Cl	none
CNS(=O)(=O)c1ccc2nc(NC(=O)/C=C/c3ccco3)sc2c1	STAT1 act 130.6
CN(C)CCNC(=S)Nc1ccc(-c2nc3ccccc3[nH]2)cc1	APP 5'UTR act 162.9, NF-kB expr up 3.7
O=C(Cc1ccccc1)Nc1ccc2c(c1)CCC2	STAT1 act 132.9
CCc1nnc(NS(=O)(=O)c2ccc(N/C=C/C(=O)c3ccc(OC)cc3)cc2)s1	STAT1 act 136.0
CCc1nnc(NC(=O)c2ccc(-c3ccc(F)cc3)o2)s1	none
CC(NC(=O)c1cnccn1)c1ccc(S(N)(=O)=O)cc1 (centres undefined)	none (no result: APP 5'UTR act, NF-kB expr up, FLuc inh counter, STAT1 act, FLuc act counter)
COc1ccc(/C=C/C(=O)C2C(=O)C=C(C)OC2=O)cc1O (centres undefined)	FLuc inh counter 82.9
COc1ccc2sc(NC(=O)c3ccco3)nc2c1	FLuc inh counter 88
CCN=c1scc(-c2ccccc2)n1/N=C/c1ccccn1	APP 5'UTR act 166, FLuc inh counter 74, STAT1 act 170
COC(CNc1ccc([N+](=O)[O-])c(NCC(OC)OC)c1C#N)OC	none (no result: APP 5'UTR act, NF-kB expr up, FLuc inh counter, STAT1 act, FLuc act counter)
O=[N+]([O-])c1ccc(/C=N/NC2=NS(=O)(=O)c3ccccc32)cc1	none
N#CCN1CCC(c2cc(-c3ccco3)n[nH]2)CC1	none
CCC(C)(C)c1ccc(OCCCC[n+]2cccc(C)c2)c(C(C)(C)CC)c1	none
Cc1cc(-c2ccc(C(=O)O)s2)cnc1N	STAT1 act 129
